Compound activity deposited in PubChem by The Scripps Research Institute Molecular Screening Center.
The list is not random: actives were taken first. Their share in the collection is about 1.9%.
sPLA2-III inh = Inhibits HGIII-sPLA2 liposome hydrolysis, primary screen | QFRET BODIPY PC-A2 liposome hydrolysis, fluorescence | Q9NZ20 | actives 0.56% (n = 370,000) | inhibition, % at 12.2 µM;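 active = inhibition above mean plus 3 SD of compounds lying within the high and low control bounds, cut at about 19% in these data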
PLC-gamma1 inh = inhibitors of human phospholipase C gamma1; P19174; inhibition, % at 12.2 µM; actives 0.84% (n = 370,000); AID 720700; purified PLC-gamma1, fluorogenic substrate, fluorescence; in the data active = inhibition above about 9.5%
DAGLB inh = blocks human DAGLB lipase activity; AID 504411; actives 0.059% (n = 340,000); Q8NCG7; HEK293T DAGLB membrane lysate, EnzChek fluorogenic substrate; inhibition, % at 5.17 µM; in the data active = inhibition above about 34%
Target sequence (Q8NCG7 whole entry, looked up): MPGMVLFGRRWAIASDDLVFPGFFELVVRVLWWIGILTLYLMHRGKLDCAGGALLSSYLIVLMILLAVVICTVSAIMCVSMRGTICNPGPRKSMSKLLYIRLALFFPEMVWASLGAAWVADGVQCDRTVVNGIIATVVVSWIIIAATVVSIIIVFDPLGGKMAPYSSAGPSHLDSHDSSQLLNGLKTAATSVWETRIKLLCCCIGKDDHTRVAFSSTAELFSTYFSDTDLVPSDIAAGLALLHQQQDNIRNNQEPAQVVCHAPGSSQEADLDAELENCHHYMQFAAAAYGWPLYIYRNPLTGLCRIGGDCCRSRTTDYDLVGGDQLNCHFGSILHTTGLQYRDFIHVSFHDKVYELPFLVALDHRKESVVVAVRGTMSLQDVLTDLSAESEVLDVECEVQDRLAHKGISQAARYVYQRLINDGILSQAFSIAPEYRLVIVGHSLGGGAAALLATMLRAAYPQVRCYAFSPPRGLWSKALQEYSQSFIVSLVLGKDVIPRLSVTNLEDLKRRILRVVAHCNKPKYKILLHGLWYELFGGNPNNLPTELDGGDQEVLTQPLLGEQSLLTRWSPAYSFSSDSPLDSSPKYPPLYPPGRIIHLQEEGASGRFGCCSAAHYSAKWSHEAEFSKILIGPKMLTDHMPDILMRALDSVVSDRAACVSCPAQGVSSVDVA
PLC-beta3 inh = blocks human PLC-beta3 enzyme activity. inhibition, % at 12.2 µM. actives 0.18% (n = 370,000). Q01970. Purified PLC-beta3, fluorogenic substrate, fluorescence; in the data active = inhibition above about 11%
TbMetRS inhib = blocks T. brucei methionyl-tRNA synthetase activity. actives 0.4% (n = 360,000). inhibition, % at 11.9 µM. purified T. brucei MetRS, ATP depletion, Kinase-Glo luminescence;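 active = inhibition above a per-plate cutoff of the control wells' mean inhibition plus 3 SD, cut at about 5.5% in these data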
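System: purified T. brucei MetRS enzyme / Detection: Kinase-Glo luciferase luminescence reporting remaining unconsumed ATP / Medium: HEPES buffer with MgCl2, KCl, DTT, spermine, BSA, pyrophosphatase / Replication: singlicate, one well per compound / Evaluation: percent inhibition relative to median high and low control wells / Schedule: 2 h aminoacylation at 25 °C after 15 min preincubation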
sPLA2 confirm = human GIII-sPLA2 inhibition, confirmation. actives 34% (n = 2,000). recombinant hGIII-sPLA2, BODIPY PC-A2 QFRET fluorescence. shares compounds with sPLA2-III inh. inhibition, % at 12.2 µM. AID 743280;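 active = mean inhibition across triplicates above the hit cutoff set in the earlier primary screen, cut at about 19% in these data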
535nm interf = optically interferes with 535nm fluorescence in sPLA2 counter-screen | BODIPY FL product fluorescence interference, QFRET | actives 8.5% (n = 2,000) | AID 743282 | shares compounds with sPLA2-III inh | inhibition, % at 12.2 µM;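 active = average inhibition above the solvent-only control mean plus 3 SD, cut at about 6% in these data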
BODIPY interf DR = interferes with 535nm fluorescence in dose response counter-screen | shares compounds with sPLA2-III inh | BODIPY FL product fluorescence interference, cell-free | IC50, µM | 240 tested, under 10 active;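 active = IC50 at or below 10 µM; inactive = IC50 above 10 µM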
Each line names hits and unclear results; the compound was inactive in the other large screens (follow-up assays come after a bar, where shown).

O=C(NNC(=O)c1cc2ccccc2cc1O)Nc1ccc(Br)cc1	sPLA2-III inh 30.9 | sPLA2 confirm 31.2 | 535nm interf 6.2
COc1cccc(CNC(=O)Cn2c(-c3ccccc3)cc(C(C)=O)c2C)c1OC	none (no result: DAGLB inh, TbMetRS inhib)
Cc1ccccc1C(=O)NC(=S)Nc1ccccc1N1CCCC1	sPLA2-III inh 20 | sPLA2 confirm 27 | 535nm interf inactive
COc1ccccc1N1CCN(CCN2C(=O)CC3(CCCC3)CC2=O)CC1	sPLA2-III inh 20 | sPLA2 confirm inactive | 535nm interf inactive
CC(CCC(=O)Nc1nncs1)C(=O)O (stereo not given)	sPLA2-III inh 20.2 | sPLA2 confirm inactive | 535nm interf inactive
Cc1ccc(C)c(S(=O)(=O)N2CCC(c3nc4c(nnn4Cc4ccc(F)cc4)c(=O)[nH]3)CC2)c1	none
O=C(NNC(=S)Nc1ccc(F)cc1)c1ccccc1OC(F)F	sPLA2-III inh 21 | sPLA2 confirm 26 | 535nm interf inactive
CCCCCCCCNC(=O)c1cccnc1SCC(=O)Nc1ccc(OC)cc1OC	sPLA2-III inh 21.9 | sPLA2 confirm inactive | 535nm interf inactive
O=C(CN1C(=O)/C(=C/c2ccccc2)SC1=S)NNC(=O)c1ccccc1O	sPLA2-III inh 20 | sPLA2 confirm inactive | 535nm interf inactive
Cc1ccc(C(=O)Nc2sc(C)c(C)c2C(=O)c2ccccc2)cc1	sPLA2-III inh 23 | sPLA2 confirm inactive | 535nm interf inactive
O=C(Nc1ccc(S(=O)(=O)N2CCCCC2)cc1)c1ccccc1Cl	none
COc1ccc(NC(=O)NNC(=O)c2cc3ccccc3cc2O)cc1	sPLA2-III inh 21.8 | sPLA2 confirm 23.0 | 535nm interf inactive
CCCCCN=C(N)N/N=C/c1c[nH]c2ccc(OC)cc12	sPLA2-III inh 27.6 | sPLA2 confirm 39.6 | 535nm interf inactive
CCCCCCCCNS(=O)(=O)/C=C/c1ccc(OC)cc1CNC(=O)OC(C)(C)C	none (no result: DAGLB inh, TbMetRS inhib)
O=C(O)Cc1sc(N/N=C\c2ccncc2)nc1-c1ccccc1	sPLA2-III inh 26 | sPLA2 confirm inactive | 535nm interf inactive
COC(=O)[C@]12C[C@H](CC(=O)N3CCN(C(=O)c4ccco4)CC3)C(=O)N(CCC3=CCCCC3)C1=C[C@H](COCc1ccccc1)O[C@@H]2C	none (no result: DAGLB inh, TbMetRS inhib)
O=C(NC(=S)NNC(=O)c1ccccc1O)c1cccc([N+](=O)[O-])c1	sPLA2-III inh 41 | sPLA2 confirm 27 | 535nm interf inactive
COc1cc(/C=N/N=C(\N)c2nonc2N)ccc1O	sPLA2-III inh 25 | sPLA2 confirm inactive | 535nm interf inactive
CCOc1ccccc1Oc1nc(-c2ccccc2O)nc2ccccc12	sPLA2-III inh 20.1 | sPLA2 confirm inactive | 535nm interf inactive
O=C(NC(=S)NNC(=O)c1ccc(Cl)cc1Cl)c1cccnc1	none
COc1cccc2c1[C@H](/C=C/c1ccccc1)[C@@H]([C@H](O)COC(C)=O)OC2	none (no result: DAGLB inh, TbMetRS inhib)
S=c1[nH]c(-c2ccccc2)cn1/N=C/c1cccs1	sPLA2-III inh 24 | sPLA2 confirm 38 | 535nm interf 12
C[C@H]1CCC[C@H](O)CC(=O)c2c(O)cc(O)cc2CC(=O)O1	none (no result: DAGLB inh, TbMetRS inhib)
COC(=O)c1ccc(CCc2cc(O)ccc2O)cc1	none (no result: sPLA2-III inh, PLC-gamma1 inh, PLC-beta3 inh)
COCCn1c(SCC(=O)Nc2cc(C)nn2-c2ccccc2)nnc1-c1ccncc1	sPLA2-III inh 20 | sPLA2 confirm inactive | 535nm interf inactive
COC(=O)C1=C(C)N(Cc2ccc(F)cc2)C(=S)NC1c1cccc(OC)c1 (stereo not given)	none (no result: DAGLB inh, TbMetRS inhib)
CCCc1nnc2n1N=C(c1ccc(OC)c(OC)c1)CS2	sPLA2-III inh 20.4 | sPLA2 confirm inactive | 535nm interf inactive
Cc1ccc(CN2CCN(CC(=O)N/N=C/c3c[nH]c4ccccc34)CC2)cc1	none
NNC(=O)/C(=N/Nc1ccccc1)S(=O)(=O)c1ccc(Cl)cc1	sPLA2-III inh 35 | sPLA2 confirm 47 | 535nm interf inactive | BODIPY interf DR inactive
O=C(Nc1ccccc1)OCCN1C(=O)CCC12CCC(c1ccc(Cl)cc1)CC2 (stereo not given)	none (no result: DAGLB inh, TbMetRS inhib)
CCSc1nnc([C@@H](NC(=O)OC(C)(C)C)C(C)C)o1	sPLA2-III inh 19 | sPLA2 confirm inactive | 535nm interf inactive
Cn1c2ccc(F)cc2c2ncn(CC3CCCO3)c(=O)c21 (stereo not given)	sPLA2-III inh 20.7 | sPLA2 confirm inactive | 535nm interf inactive
Cc1ccccc1NC(=O)CN1C(=O)CCSc2ccccc21	none (no result: DAGLB inh, TbMetRS inhib)
CC(/C=C1\SC(=S)N(CCC(=O)Nc2ccc(O)cc2)C1=O)=C\c1ccccc1	sPLA2-III inh 19 | sPLA2 confirm inactive | 535nm interf inactive
c1nc(NCC2CC2)c2cc(-c3ccc4c(c3)OCO4)ccc2n1	none (no result: DAGLB inh, TbMetRS inhib)
CCOC(=O)C1(CC2CCCCO2)CCN(S(=O)(=O)c2ccccc2)CC1 (stereo not given)	none
CCOC(=O)N(C)[C@H]1C[C@H]2c3cc(-c4ccccc4C)ccc3CCN2C[C@H]1[C@H](C)O	none (no result: DAGLB inh, TbMetRS inhib)
CC(C)Nc1nc(NC(N)=S)nc(NC(C)C)n1	sPLA2-III inh 21.6 | sPLA2 confirm 20.2 | 535nm interf inactive
COC(=O)N/N=C/c1cc(N=Nc2ccccc2Cl)ccc1O	none
O=C(N[C@@H]1CC[C@H]2SC[C@H](C(=O)O)N2C1=O)OCC1c2ccccc2-c2ccccc21	none (no result: DAGLB inh, TbMetRS inhib)
CCCC1CCC2(CC1)CCC2OC(=O)Nc1ccc2c(c1)OCO2 (stereo not given)	none (no result: DAGLB inh, TbMetRS inhib)
COc1ccc(NC(=O)C2Cc3c(-c4cccc(F)c4)ccnc3O2)cc1 (stereo not given)	none (no result: DAGLB inh)
COc1cccc(N2CC(=O)Nc3c(oc4nc(-c5ccccc5)cc(C)c34)C2=O)c1	sPLA2-III inh 19.7 | sPLA2 confirm inactive | 535nm interf inactive
CS(=O)(=O)N(CC(=O)NCCSc1ccccn1)c1ccc(F)cc1	none
COC(=O)C1=C(C)N(Cc2ccccc2C(F)(F)F)C(=NCc2ccccc2C(F)(F)F)NC1c1ccc(C(F)(F)F)cc1 (stereo not given)	none (no result: DAGLB inh, TbMetRS inhib)
CCCC[C@H]1C2CC(OC(=O)NCc3ccc(Cl)cc3)C(C2)[C@H]2CCCCN21 (stereo not given in full)	none (no result: DAGLB inh, TbMetRS inhib)
OCC1(CCOc2ccccc2)CCN(Cc2cn[nH]c2-c2ccc(F)cc2)CC1	none
O=S(=O)(Cc1ccc(Cl)cc1)N1CCCC1	sPLA2-III inh 21 | sPLA2 confirm inactive | 535nm interf inactive
COC(=O)c1cc(NC(=O)NC2CCCCN(Cc3ccc(Cl)cc3)C2=O)cc(C(=O)OC)c1 (stereo not given)	none (no result: DAGLB inh, TbMetRS inhib)
